# ARNT-TACC3 inh: disruptors of ARNT/TACC3 protein interaction, primary screen, biochemical, AlphaScreen, single concentration | inhibition, % at 9.99 µM | 0.66% of 390,000 active | AlphaScreen His-ARNT PAS-B/GST-TACC3 binding, luminescence; TACC3 fragment carries E629A point mutation | AID 623870, 2012;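 active means mean inhibition of replicates at least 50% and at least half of replicates each reaching 50%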
# miR-122 sensor: miR-122 Renilla sensor signal increase in Huh7, primary screen, miR-122 inhibitor project, cell-based, single point, plate reader | AID 602342, 2012 | activation (reporter increase), % at 12.5 µM | Huh7 miR-122 Renilla luciferase sensor, 48 h; neutral wells = 0, positive control = 100 | 0.3% of 340,000 active;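 active means mean replicate activation score at least 90 and every replicate individually at or above 90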;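 further: higher luciferase means less miR-122 activity so hits act as miR-122 inhibitors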
# SR-BI DiI-HDL act: activators of SR-BI mediated DiI-HDL uptake, primary screen, ldlA[mSR-BI] CHO cells, DiI fluorescence; 0.096% of 320,000 active; activation, % at 12.5 µM; 3 h; 100 = double the neutral-control signal;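 active means mean replicate activation of at least 60% and every replicate at or above 60%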
#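 System: LDL receptor-deficient CHO ldlA cells overexpressing murine SR-BI | Timing: 3 h uptake period with compound, 37 °C | Medium: HEPES-buffered (25 mM, pH 7.4) F12 plus 0.5% BSA | Dosing: Single-point compound dose | Signal: Bottom-read fluorescence, 550/595 nm | Read-out: Retained DiI signal reflecting DiI-HDL uptake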
# CAL PDZ FP-1: CAL PDZ peptide-binding inhibitors, primary screen, biochemical, fluorescence polarization, Cer-tagged CAL PDZ, HTS | Golgi-associated PDZ and coiled-coil motif-containing protein (Homo sapiens), Q9HD26 | purified CAL PDZ, TMR-peptide fluorescence polarization, 1 h | inhibition, % at 20 µM | 0.02% of 330,000 active;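 active means highest replicate inhibition of at least 40%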
#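 System: tagged CAL PDZ domain. Schedule: 1 h room-temperature incubation prior to read. Signal: fluorescence polarization (mP). Measure: percent inhibition from loss of millipolarization.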
# CAL PDZ FP-2: untagged CAL PDZ binding inhibitors, primary screen, biochemical, fluorescence polarization, HTS; purified CAL PDZ, TMR-peptide fluorescence polarization, 1 h; inhibition, % at 24.9 µM; 0.92% of 300,000 active; AID 602252, 2012;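 active means mean inhibition of at least 30% with at least half of replicates also reaching 30%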
# SR-BI HDL uptake: inhibitors of SR-BI mediated HDL lipid uptake, primary screen, ldlA[mSR-BI] cells, fluorescence, single point | 0.96% of 320,000 active | Scavenger receptor class B member 1 (Mus musculus), Q61009 | ldlA[mSR-BI] CHO cells, DiI-HDL uptake fluorescence, 3 h | inhibition, % at 12.5 µM;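 active means mean replicate inhibition of at least 70% and a set share of replicates each scoring 70 or more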
# Target sequence (Q61009 whole entry, looked up): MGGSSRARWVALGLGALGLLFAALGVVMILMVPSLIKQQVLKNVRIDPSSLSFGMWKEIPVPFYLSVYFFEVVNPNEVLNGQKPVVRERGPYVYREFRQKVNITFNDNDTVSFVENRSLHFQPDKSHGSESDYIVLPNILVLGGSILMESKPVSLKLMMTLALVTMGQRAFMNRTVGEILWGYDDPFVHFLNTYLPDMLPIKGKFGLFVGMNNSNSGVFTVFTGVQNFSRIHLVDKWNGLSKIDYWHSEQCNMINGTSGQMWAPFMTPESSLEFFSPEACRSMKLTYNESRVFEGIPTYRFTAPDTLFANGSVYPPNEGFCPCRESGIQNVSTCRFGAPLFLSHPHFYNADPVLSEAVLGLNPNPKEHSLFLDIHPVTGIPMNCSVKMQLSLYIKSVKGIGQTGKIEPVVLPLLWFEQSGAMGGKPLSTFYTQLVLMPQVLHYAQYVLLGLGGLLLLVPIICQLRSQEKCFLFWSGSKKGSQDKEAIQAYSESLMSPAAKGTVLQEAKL
# AlphaScreen ctr: AlphaScreen signal interference compounds, dose response, artefact control for ARNT-TACC3 interaction inhibitor project, biochemical, luminescence, cherry-pick; 50% of 1,200 active; shares compounds with ARNT-TACC3 inh; AC50, µM (top dose mostly 68 µM); His-ARNT PASB-GST AlphaScreen artifact counter-screen;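 active means every separate test run was called active for a drop in luminescence, with AC50 within twice the top valid dose, actives reach about 71 µM in these data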
# Numbers stand for hits; 0 = inactive; - = no result shown; + = active, no number. An excerpt weighted towards active compounds, which were near 2.1% of everything screened.
SMILES,ARNT-TACC3 inh,miR-122 sensor,SR-BI DiI-HDL act,CAL PDZ FP-1,CAL PDZ FP-2,SR-BI HDL uptake,AlphaScreen ctr
C[C@H](NC(=O)C[C@@H]1CC[C@H](NC(=O)C2CCOCC2)[C@@H](CO)O1)c1ccccc1,0,-,-,-,-,-,-
C/C(=N\NC(=O)c1c[nH]c2ccccc12)c1ccc(C)o1,62,0,0,0,0,0,57µM
CC(C)(C)c1cc(C(=O)NCCCn2ccnc2)cc(C(C)(C)C)c1,60.7,0,-,0,0,-,0
Cc1ccsc1C(=O)OCC(=O)Nc1nnc(-c2ccccc2)o1,57,-,0,0,0,0,64µM
CO[C@H]1CN(C)C(=O)c2ccc(NC(=O)C3CCCC3)cc2OC[C@H](C)N(S(C)(=O)=O)C[C@H]1C,0,-,-,-,-,-,-
COC(=O)C1=COC(C)C2CN3CCc4c([nH]c5cc(OC)c(OC)cc45)C3CC12 (stereo not drawn),63.3,0,0,0,0,0,71.1µM
Cc1[nH]n(-c2ccccc2)c(=O)c1C(=O)Nc1ccccc1,0,0,0,0,0,0,-
CNC[C@@H]1Oc2ncc(C#CC3(O)CCCC3)cc2C(=O)N([C@@H](C)CO)C[C@H]1C,0,0,-,-,-,-,-
O=C1CC(c2ccc3c(c2)OCCO3)Oc2ccccc21 (stereo not drawn),0,0,0,0,0,0,-
CSc1ccccc1NC(=O)CN(C)C(=O)COc1cccc2cccnc12,66.7,0,0,0,0,0,68.7µM
O=C(N[C@H]1CC[C@@H](CCn2cc(-c3ccccc3)nn2)O[C@@H]1CO)c1cnccn1,+,-,-,-,-,-,0
c1ccc(-c2cn(C[C@H]3CC[C@H](Cn4cc(-c5ccccn5)nn4)O3)nn2)nc1,72,0,0,0,0,0,7.8µM
C/C(=N\NC(=O)c1ccc2c(c1)OCO2)c1ccc(C(=O)O)s1,0,-,0,0,0,0,-
COc1cc(OC)cc(C(=O)Oc2c(CN3CCOCC3)cc(Cl)c3cccnc23)c1,41,0,0,0,0,0,0
NC1=NN=C(N2N=C(c3ccccc3)CC2(O)C(F)(F)F)n2ncnc2C1 (stereo not drawn),54,-,0,0,0,0,0
Cc1[nH][nH]c(=O)c1C(c1ccc(-c2ccccc2C(=O)O)o1)c1c(C)[nH][nH]c1=O,53.7,-,0,0,0,0,0
COc1ccc(CNc2nc(-c3ccccn3)nnc2-c2ccccc2)cc1,-,-,-,-,-,-,1.7µM
Brc1ccc(OCc2nc(-c3ccccn3)n[nH]2)cc1,58,0,0,0,0,0,22µM
N[C@@H]1CC[C@H](CCn2cc(-c3ccccn3)nn2)O[C@H]1CO,75,0,-,-,-,-,6.6µM
CCOC(=O)c1c(C)[nH]c(N=Nc2cccc(C)c2)c1C,36,0,0,0,0,0,21µM
O=C(COC(=O)c1ccc(Cl)nc1)Nc1nnc(-c2ccccc2)o1,79,-,0,0,0,0,0
O=C(Cc1ccccc1)Nc1nnc(-c2ccco2)o1,65,-,0,0,0,0,0
Cc1ccccc1CNc1nc(-c2ccccn2)nnc1-c1ccccc1,-,-,-,-,-,-,3.1µM
c1ccc(-c2ccc(CNc3nc(-c4ccccn4)nnc3-c3ccccc3)cc2)cc1,-,-,-,-,-,-,3.4µM
O=C(Nc1ccccc1)N[C@H]1CC[C@@H](CCNC(=O)c2ccccc2F)O[C@@H]1CO,0,-,-,-,-,-,-
SMILES,ARNT-TACC3 inh,miR-122 sensor,SR-BI DiI-HDL act,CAL PDZ FP-1,CAL PDZ FP-2,SR-BI HDL uptake,AlphaScreen ctr
O=C(N[C@H]1CC[C@H](CCn2cc(-c3ccccn3)nn2)O[C@@H]1CO)c1ccccc1,74,-,-,-,-,-,34µM
C[C@@H]1CN([C@H](C)CO)C(=O)c2cccc(NC(=O)c3cnccn3)c2O[C@@H]1CN(C)C(=O)NC1CCCCC1,-,0,-,-,-,-,-
C[C@@H]1CN([C@H](C)CO)S(=O)(=O)c2ccc(C#CCN(C)C)cc2O[C@H]1CN(C)Cc1ccc2c(c1)OCO2,0,0,-,-,-,-,-
CCOc1cc(/C=N/NC(=O)CSc2cccc3cccnc23)ccc1O,63,-,0,0,0,0,0
O=C(N[C@H]1CC[C@H](CCn2cc(-c3ccccn3)nn2)O[C@H]1CO)c1ccccc1,54,-,-,-,-,-,0
CCN(C(=O)CSc1nccn1C)c1cccc2ccccc12,68,-,0,0,0,0,0
O=C(Nc1ccccc1)N1C[C@@H]2[C@H](c3ccccc31)[C@@H](CO)N2Cc1ccc(F)cc1,0,0,-,-,-,-,-
O=C(CCN1CCCCC1)NCC[C@H]1CC[C@H](NC(=O)Nc2ccc(F)cc2)[C@@H](CO)O1,0,-,-,-,-,-,-
CCCCCc1cc(=O)oc2c(C(CCN3CCCC3)c3ccc(N(C)C)cc3)c(OC)cc(OC)c12 (stereo not drawn),51,-,0,0,0,0,9.6µM
c1ccc(Nc2nc(-c3ccncc3)nc3ccccc23)cc1,0,0,0,0,-,0,-
COc1ccc(-c2nc(CS(=O)(=O)CC(=O)NCCCc3ccccc3)c(C)o2)cc1,0,0,0,0,0,0,-
O=S(=O)(c1ccccc1)N1C[C@H]2[C@@H](c3ccccc31)[C@@H](CO)N2Cc1ccccn1,27,0,-,-,-,-,0
O=C(Nc1ccccn1)c1cc2cc([N+](=O)[O-])ccc2s1,0,-,0,0,-,0,-
C[C@@H]1CN([C@H](C)CO)C(=O)c2cc(NC(=O)CCCN(C)C)ccc2O[C@H]1CN(C)C(=O)Nc1ccccc1,0,0,-,-,-,-,-
CC(=O)Nc1ccc2nc3ccccc3nc2c1,32,0,0,0,0,0,0
CCCNC(=O)N(C)C[C@H]1Oc2ncc(C3=CCCCC3)cc2C(=O)N([C@H](C)CO)C[C@H]1C,0,0,-,-,-,-,-
Cc1cc(=O)n(-c2ccc(O)cc2)[nH]1,14.7,0,0,0,0,0,0
O=C(NCCc1ccccc1)c1ccc(=O)[nH]c1,+,0,0,0,0,0,0
Oc1c(CN2CCCCC2)cc(Br)c2cccnc12,64,-,0,0,0,0,5.6µM
